# Assay results collected from several papers.
# Each line is one published result; the experiments were not run side by side.
# Organism: Bacillus subtilis
SMILES,read-out,method,strain,concentration,endpoint,result
O=C(O)c1cn(C2CC2)c2cc(N3CCNCC3)c(F)cc2c1=O,microbial growth,,6633,1000 µg/mL,inhibition zone,29 mm
O=C(O)c1ccc(-n2cc(/C=N/Nc3ccc(C(F)(F)F)cc3)c(-c3cccc(F)c3)n2)cc1,microbial growth,,ATCC6623,,MIC,12.5 µg/mL
Cc1cc(N)c2ccccc2[n+]1CCCCCCCCCC[n+]1c(C)cc(N)c2ccccc21,microbial growth,disc diffusion,,50 µg/disc,inhibition zone,11 mm
Cc1ccc(-c2nn(-c3ccccc3)cc2C=C(C#N)C2=NC(=O)CS2)cc1,microbial growth,well diffusion,,100000 µg/mL,inhibition zone,21 mm
O=C(O)CN1C(=O)/C(=C/c2c3ccccc3c(-c3ccc(N(c4ccccc4)c4ccccc4)cc3)c3ccccc23)SC1=S,microbial killing,broth dilution,ATCC6633,,MBC,> 1000 µg/mL
N#CC(=Cc1cn(-c2ccccc2)nc1-c1ccccc1)C1=NC(=O)CS1,microbial killing,broth dilution,,,MBC,0.25 µg/mL
CO[C@H]1O[C@H](COC(c2ccccc2)(c2ccccc2)c2ccccc2)[C@@H](OC(=O)c2ccc(C(C)(C)C)cc2)[C@H](OC(=O)c2ccc(C(C)(C)C)cc2)[C@H]1OC(=O)c1ccc(C(C)(C)C)cc1,microbial killing,broth dilution,,,MBC,16 µg/mL
O=C(O)CN1C(=O)/C(=C/c2ccc(-c3ccc(N(c4ccccc4)c4ccccc4)cc3)c3ccccc23)NC1=S,microbial killing,broth dilution,ATCC6633,,MBC,> 1000 µg/mL
N#CC(=Cc1ccc([N+](=O)[O-])cc1)C1=NC(=O)C(=Cc2cn(-c3ccccc3)nc2-c2ccccc2)S1,microbial growth,well diffusion,,100000 µg/mL,inhibition zone,23 mm
CN(/N=C/c1cn(-c2ccc(C(=O)O)cc2)nc1-c1ccc(F)cc1)c1ccccc1,microbial growth,,ATCC6623,,MIC,12.5 µg/mL
O=C1NC(=S)N/C1=C\c1ccc(-c2ccc(N(c3ccccc3)c3ccccc3)cc2)cc1,microbial killing,broth dilution,ATCC6633,,MBC,> 1000 µg/mL
Cc1c(NC(=O)CC2=NC(=O)CS2)c(=O)n(-c2ccccc2)n1C,microbial growth,well diffusion,,100000 µg/mL,inhibition zone,26 mm
O=C(O)CN1C(=O)/C(=C/c2c3ccccc3c(-c3ccc(N(c4ccccc4)c4ccccc4)cc3)c3ccccc23)NC1=S,microbial killing,broth dilution,ATCC6633,,MBC,> 1000 µg/mL
O=C(O)c1ccc(-n2cc(/C=N/Nc3cc(F)ccc3F)c(-c3cccc(F)c3)n2)cc1,microbial growth,,ATCC6623,,MIC,6.25 µg/mL
